Assay results as given in ChEMBL document CHEMBL1821604, “Anticancer activity and cDNA microarray studies of a (RS)-1,2,3,5-tetrahydro-4,1-benzoxazepine-3-yl]-6-chloro-9H-purine, and an acyclic (RS)-O,N-acetalic 6-chloro-7H-purine” (Eur J Med Chem, 2011).

Key:
Type in all cases: functional
HT-29 [1] = experiment: Down regulation of GBP1 gene expression in human HT-29 cells at IC50 after 48 hrs by cDNA microarray technique relative to control
Outline: (§1)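 Cells (8 × 10⁶) were cultured in DMEM with 10% heat-inactivated FBS at 37 °C under 5% CO₂. They were exposed for 48 h to compound at its IC₅₀, with DMSO-treated parallel cultures as controls (final DMSO ≤0.1% v/v). Total RNA was isolated by trizol/chloroform phase separation, RNeasy column cleanup and on-column DNase, then quantified by OD260/OD280. Expression was profiled by cDNA microarray relative to control.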

HT-29 [2] = experiment: Upregulation of YPEL1 gene expression in human HT-29 cells at IC50 after 48 hrs by cDNA microarray technique relative to control
MCF7 [3] = experiment: Upregulation of PPIL4 gene expression in human MCF7 cells at IC50 after 48 hrs by cDNA microarray technique relative to control
HT-29 [4] = experiment: Upregulation of CTSZ gene expression in human HT-29 cells at IC50 after 48 hrs by cDNA microarray technique relative to control
HT-29 [5] = experiment: Down regulation of NFATC1 gene expression in human HT-29 cells at IC50 after 48 hrs by cDNA microarray technique relative to control
MCF7 [6] = experiment: Down regulation of C21orf42 gene expression in human MCF7 cells at IC50 after 48 hrs by cDNA microarray technique relative to control
Outline: (§2)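 8 × 10⁶ cells exposed 48 h to compound at its IC50 concentration; total RNA isolated with trizol/chloroform and RNeasy columns including on-column DNase step; RNA quantified by OD 260/280; DMSO-treated cultures as control.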

HT-29 [7] = experiment: Down regulation of CD1B gene expression in human HT-29 cells at IC50 after 48 hrs by cDNA microarray technique relative to control; outline: as §2
MCF7 [8] = experiment: Upregulation of ROS1 gene expression in human MCF7 cells at IC50 after 48 hrs by cDNA microarray technique relative to control
MCF7 [9] = experiment: Down regulation of GLIPR1 gene expression in human MCF7 cells at IC50 after 48 hrs by cDNA microarray technique relative to control; outline: as §1
MCF7 [10] = experiment: Down regulation of TGM4 gene expression in human MCF7 cells at IC50 after 48 hrs by cDNA microarray technique relative to control
MCF7 [11] = experiment: Upregulation of ABCD2 gene expression in human MCF7 cells at IC50 after 48 hrs by cDNA microarray technique relative to control
MCF7 [12] = experiment: Upregulation of HMGCS2 gene expression in human MCF7 cells at IC50 after 48 hrs by cDNA microarray technique relative to control
HT-29 [13] = experiment: Upregulation of C20orf40 gene expression in human HT-29 cells at IC50 after 48 hrs by cDNA microarray technique relative to control
HT-29 [14] = experiment: Upregulation of HOXB8 gene expression in human HT-29 cells at IC50 after 48 hrs by cDNA microarray technique relative to control
MCF7 [15] = experiment: Down regulation of DOK5 gene expression in human MCF7 cells at IC50 after 48 hrs by cDNA microarray technique relative to control; outline: as §1
MCF7 [16] = experiment: Down regulation of HLA-DOB gene expression in human MCF7 cells at IC50 after 48 hrs by cDNA microarray technique relative to control; outline: as §1
HT-29 [17] = experiment: Down regulation of FADS6 gene expression in human HT-29 cells at IC50 after 48 hrs by cDNA microarray technique relative to control; outline: as §1
HT-29 [18] = experiment: Down regulation of COL11A1 gene expression in human HT-29 cells at IC50 after 48 hrs by cDNA microarray technique relative to control; outline: as §2
HT-29 [19] = experiment: Down regulation of DNAJC5B gene expression in human HT-29 cells at IC50 after 48 hrs by cDNA microarray technique relative to control; outline: as §1
MCF7 [20] = experiment: Down regulation of TDGF1 gene expression in human MCF7 cells at IC50 after 48 hrs by cDNA microarray technique relative to control
HT-29 [21] = experiment: Upregulation of PLOD2 gene expression in human HT-29 cells at IC50 after 48 hrs by cDNA microarray technique relative to control
MCF7 [22] = experiment: Down regulation of TMPRSS6 gene expression in human MCF7 cells at IC50 after 48 hrs by cDNA microarray technique relative to control
MCF7 [23] = experiment: Down regulation of TSGA10 gene expression in human MCF7 cells at IC50 after 48 hrs by cDNA microarray technique relative to control
MCF7 [24] = experiment: Down regulation of THC2438856 gene expression in human MCF7 cells at IC50 after 48 hrs by cDNA microarray technique relative to control
HT-29 [25] = experiment: Down regulation of ANP32C gene expression in human HT-29 cells at IC50 after 48 hrs by cDNA microarray technique relative to control; outline: as §2
MCF7 [26] = experiment: Down regulation of CCT6B gene expression in human MCF7 cells at IC50 after 48 hrs by cDNA microarray technique relative to control; outline: as §2
MCF7 [27] = experiment: Upregulation of AY232284 gene expression in human MCF7 cells at IC50 after 48 hrs by cDNA microarray technique relative to control
MCF7 [28] = experiment: Down regulation of PARP9 gene expression in human MCF7 cells at IC50 after 48 hrs by cDNA microarray technique relative to control
HT-29 [29] = experiment: Down regulation of HBZ gene expression in human HT-29 cells at IC50 after 48 hrs by cDNA microarray technique relative to control; outline: as §1
MCF7 [30] = experiment: Upregulation of ERN1 gene expression in human MCF7 cells at IC50 after 48 hrs by cDNA microarray technique relative to control
MCF7 [31] = experiment: Upregulation of MYCN gene expression in human MCF7 cells at IC50 after 48 hrs by cDNA microarray technique relative to control
HT-29 [32] = experiment: Down regulation of FUS gene expression in human HT-29 cells at IC50 after 48 hrs by cDNA microarray technique relative to control; outline: as §1
HT-29 [33] = experiment: Down regulation of TAF5L gene expression in human HT-29 cells at IC50 after 48 hrs by cDNA microarray technique relative to control
MCF7 [34] = experiment: Down regulation of FBXL7 gene expression in human MCF7 cells at IC50 after 48 hrs by cDNA microarray technique relative to control; outline: as §1
MCF7 [35] = experiment: Upregulation of SCGB1D2 gene expression in human MCF7 cells at IC50 after 48 hrs by cDNA microarray technique relative to control
HT-29 [36] = experiment: Down regulation of ANP32D gene expression in human HT-29 cells at IC50 after 48 hrs by cDNA microarray technique relative to control; outline: as §2
MCF7 [37] = experiment: Upregulation of LRRC48 gene expression in human MCF7 cells at IC50 after 48 hrs by cDNA microarray technique relative to control
HT-29 [38] = experiment: Down regulation of TNPO1 gene expression in human HT-29 cells at IC50 after 48 hrs by cDNA microarray technique relative to control

COC(CN(c1ccccc1CO)S(=O)(=O)c1ccccc1[N+](=O)[O-])n1cnc2ncnc(Cl)c21 (racemic) was tested, and the “fold change (FC)” value (HT-29 [1]) was -2.47, the “fold change (FC)” value (HT-29 [2]) was 4.71 and the “fold change (FC)” value (MCF7 [3]) was 2.4. For the same compound, the “fold change (FC)” value (HT-29 [4]) was 2.23, the “fold change (FC)” value (HT-29 [5]) was -2.78 and the “fold change (FC)” value (MCF7 [6]) was -2.31. The “fold change (FC)” value (HT-29 [7]) was -2.32, the “fold change (FC)” value (MCF7 [8]) was 2.59 and the “fold change (FC)” value (MCF7 [9]) was -2.12. For the same compound, the “fold change (FC)” value (MCF7 [10]) was -2.58, the “fold change (FC)” value (MCF7 [11]) was 2.25 and the “fold change (FC)” value (MCF7 [12]) was 2.39. For the same compound, the “fold change (FC)” value (HT-29 [13]) was 2.56, the “fold change (FC)” value (HT-29 [14]) was 2.11 and the “fold change (FC)” value (MCF7 [15]) was -2.11. For the same compound, the “fold change (FC)” value (MCF7 [16]) was -2.26, the “fold change (FC)” value (HT-29 [17]) was -2.34 and the “fold change (FC)” value (HT-29 [18]) was -2.03. For the same compound, the “fold change (FC)” value (HT-29 [19]) was -2.49.
With O=C(OCC1c2ccccc2-c2ccccc21)N1CC(n2cnc3c(Cl)ncnc32)OCc2ccccc21 (racemic) the “fold change (FC)” value (MCF7 [20]) was -3, the “fold change (FC)” value (HT-29 [21]) was 2.76 and the “fold change (FC)” value (MCF7 [22]) was -2.03. The “fold change (FC)” value (MCF7 [23]) was -3.3, the “fold change (FC)” value (MCF7 [24]) was -3.05 and the “fold change (FC)” value (HT-29 [25]) was -2.81. The “fold change (FC)” value (MCF7 [26]) was -3.22, the “fold change (FC)” value (MCF7 [27]) was 3.98 and the “fold change (FC)” value (MCF7 [28]) was -3.23. The “fold change (FC)” value (HT-29 [29]) was -2.84, the “fold change (FC)” value (MCF7 [30]) was 2.81 and the “fold change (FC)” value (MCF7 [31]) was 2.98. The “fold change (FC)” value (HT-29 [32]) was -2.99, the “fold change (FC)” value (HT-29 [33]) was -2.18 and the “fold change (FC)” value (MCF7 [34]) was -2.86. For the same compound, the “fold change (FC)” value (MCF7 [35]) was 6.02, the “fold change (FC)” value (HT-29 [36]) was -2.8 and the “fold change (FC)” value (MCF7 [37]) was 2.18. The “fold change (FC)” value (HT-29 [38]) was -2.5.
